According to ChEMBL document CHEMBL4261518, “Side chain-functionalized aniline-derived ursolic acid derivatives as multidrug resistance reversers that block the nuclear factor-kappa B (NF-κB) pathway and cell proliferation” (Medchemcomm, 2017):
Active and inactive are the calls of the source. The calls are words filed in the database; no cut-off is given here.

Assays:
NCI-H460 [1] = assay: Cell cycle arrest in human NCI-H460 cells assessed as accumulation at S-phase at 10 uM after 24 to 48 hrs by propidium iodide staining based flow cytometry (reference value: 54.36%); format: functional
NCI-H460 [2] = assay: Cell cycle arrest in human NCI-H460 cells assessed as accumulation at G1-phase at 5 uM after 24 to 48 hrs by propidium iodide staining based flow cytometry (reference value: 41.83%); format: functional
NCI-H460 [3] = assay: Induction of ROS generation in human NCI-H460 cells at 5 uM after 24 hrs by DCF-DA staining based flow cytometry (reference value: 12.9%); format: functional
NCI-H460 [4] = assay: Cell cycle arrest in human NCI-H460 cells assessed as accumulation at S-phase at 5 uM after 24 to 48 hrs by propidium iodide staining based flow cytometry (reference value: 54.36%); format: functional
NCI-H460 [5] = assay: Induction of apoptosis in human NCI-H460 cells assessed as early apoptotic cells at 10 uM after 24 hrs by propidium iodide/Annexin V-FITC staining based flow cytometry (reference value: 2.79%); format: functional
NCI-H460 [6] = assay: Inhibition of TNFalpha-induced TAB1 protein expression in human NCI-H460 cells by Western blot analysis; format: functional, cell-based
In short: (§1)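 TNF-α-stimulated NCI-H460 cells treated with compound, lysed in ice-cold RIPA with protease and phosphatase inhibitors, protein measured by Bradford. Equal protein run on 12% SDS-PAGE, transferred to PVDF. Probed overnight at 4 °C for TAK1, TAB1, IKKα, p-IKKα/β or NF-κB p65, then HRP secondary (1:2000), chemiluminescence, β-actin loading control. Three separate experiments.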

HepG2 = assay: Cytotoxicity against human HepG2 cells after 48 hrs by MTT assay; format: functional, cell-based; details: HepG2, 48 h
In short: (§2)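 Cells grown overnight in DMEM + 10% FBS at 37 °C under 5% CO2, then given a range of compound concentrations for 48 h. MTT added for about 4 h, medium replaced by DMSO, absorbance read at 570/630 nm. IC50 reported as mean ± SD of five independent experiments.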

NCI-H460 [7] = assay: Induction of apoptosis in human NCI-H460 cells assessed as live cells at 10 uM after 24 hrs by propidium iodide/Annexin V-FITC staining based flow cytometry (reference value: 89%); format: functional
[8] = target: Transcription factor p65 (Homo sapiens) (UniProt Q04206); assay: Inhibition of TNFalpha-induced NF-kB p65 activation human NCI-H460 cells assessed as reduction in DNA binding ability at 5 to 10 uM by ELISA relative to control; format: cell-based
NCI-H460 [9] = assay: Induction of apoptosis in human NCI-H460 cells assessed as live cells at 5 uM after 24 hrs by propidium iodide/Annexin V-FITC staining based flow cytometry (reference value: 89%); format: functional
NCI-H460 [10] = assay: Induction of apoptosis in human NCI-H460 cells assessed as late apoptotic cells at 10 uM after 24 hrs by propidium iodide/Annexin V-FITC staining based flow cytometry (reference value: 5.4%); format: functional
NCI-H460 [11] = assay: Induction of apoptosis in human NCI-H460 cells assessed as necrotic cells at 10 uM after 24 hrs by propidium iodide/Annexin V-FITC staining based flow cytometry (reference value: 2.8%); format: functional
A549 = assay: Cytotoxicity against human A549 cells after 48 hrs by MTT assay; format: functional, cell-based; details: A549, 48 h; in short: as §2
NCI-H460 [12] = assay: Inhibition of TNFalpha-induced NF-kB protein expression in human NCI-H460 cells by Western blot analysis; format: functional, cell-based; in short: as §1
NCI-H460 [13] = assay: Cell cycle arrest in human NCI-H460 cells assessed as accumulation at G2-phase at 10 uM after 24 to 48 hrs by propidium iodide staining based flow cytometry (reference value: 3.82%); format: functional
NCI-H460 [14] = assay: Induction of apoptosis in human NCI-H460 cells assessed as necrotic cells at 5 uM after 24 hrs by propidium iodide/Annexin V-FITC staining based flow cytometry (reference value: 2.8%); format: functional
NCI-H460 [15] = assay: Cell cycle arrest in human NCI-H460 cells assessed as accumulation at G1-phase at 10 uM after 24 to 48 hrs by propidium iodide staining based flow cytometry (reference value: 41.83%); format: functional
NCI-H460 [16] = assay: Induction of apoptosis in human NCI-H460 cells after 24 hrs by propidium iodide/Annexin V-FITC staining based flow cytometry; format: functional, cell-based
[17] = Resistant factor, ratio of IC50 for human NCI-H460/DOX cells to IC50 for human NCI-H460 cells; format: functional
L02 = assay: Cytotoxicity against human HL7702 cells after 48 hrs by MTT assay; format: cell-based; details: L02, 48 h; in short: as §2
[18] = Inhibition of TNFalpha-induced NF-kB (unknown origin) activation expressed in human NCI-H460 cells after 7 hrs by luciferase reporter gene assay; format: cell-based; details: NCI-H460, 7 h
In short: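 NCI-H460 cells transiently co-transfected with pNF-κB-Luc reporter and pSV-β-galactosidase internal control by lipofectamine. Medium changed after 6 h, then 6 h further culture. TNF-α (15 ng ml–1) plus compound given together for 7 h. Luciferase ratio to TNF-α-only cells, corrected for non-TNF background and viability. IC50 from sigmoidal variable-slope fit.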

NCI-H460 [19] = assay: Induction of ROS generation in human NCI-H460 cells at 10 uM after 24 hrs by DCF-DA staining based flow cytometry (reference value: 12.9%); format: functional
NCI-H460 [20] = assay: Induction of apoptosis in human NCI-H460 cells assessed as early apoptotic cells at 5 uM after 24 hrs by propidium iodide/Annexin V-FITC staining based flow cytometry (reference value: 2.79%); format: functional
NCI-H460 [21] = assay: Induction of apoptosis in human NCI-H460 cells assessed as nuclear condensation after 24 hrs by Hoechst 33258 staining based fluorescence microscopic method; format: functional, cell-based
In short: (§3)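 NCI-H460 cells (2 × 10^6) in six-well plates exposed to 5 or 10 μM for 24 h. Fixed 10 min in 4% paraformaldehyde, washed in cold PBS, stained with Hoechst 33258 for 5 min in the dark. Viewed by fluorescence microscopy at ex 350/em 460 nm; brightly stained condensed nuclei scored as apoptotic.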

NCI-H460 [22] = assay: Inhibition of TNFalpha-induced TAK1 protein expression in human NCI-H460 cells by Western blot analysis; format: functional, cell-based; in short: as §1
[23] = target: Inhibitor of NF-kappa-B kinase alpha/beta (Homo sapiens) (UniProt O14920+O15111); assay: Inhibition of TNFalpha-induced IKKalpha/beta phosphorylation in human NCI-H460 cells by Western blot analysis; format: cell-based; in short: as §1
NCI-H460 [24] = assay: Inhibition of TNFalpha-induced IKKalpha protein expression in human NCI-H460 cells at 5 to 10 uM by Western blot analysis; format: functional, cell-based; in short: as §1
[25] = Cytotoxicity against human SPCA2 cells after 48 hrs by MTT assay; format: functional, cell-based; details: SPCA2, 48 h; in short: as §2
[26] = Cytotoxicity against human NCI-H460/DOX cells after 48 hrs by MTT assay; format: functional, cell-based; details: NCI-H460, 48 h; in short: as §2
NCI-H460 [27] = assay: Induction of ROS generation in human NCI-H460 cells at 10 uM after 24 hrs by DCF-DA staining based flow cytometry relative to control; format: functional
NCI-H460 [28] = assay: Induction of apoptosis in human NCI-H460 cells assessed as chromatin condensation after 24 hrs by Hoechst 33258 staining based fluorescence microscopic method; format: functional, cell-based; in short: as §3
NCI-H460 [29] = assay: Cytotoxicity against human NCI-H460 cells after 48 hrs by MTT assay; format: functional, cell-based; details: NCI-H460, 48 h; in short: as §2
[30] = Cytotoxicity against human HepG2/DOX cells after 48 hrs by MTT assay; format: functional, cell-based; in short: as §2
NCI-H460 [31] = assay: Cytotoxicity against human NCI-H460 cells harboring pNF-kB-Luc assessed as reduction in cell viability after 7 hrs by MTT assay relative to control; parameters: concentration or dose not given beside the values; details: nci-h460, 7 h
T-24 = assay: Cytotoxicity against human T24 cells after 48 hrs by MTT assay; format: functional, cell-based; details: T-24, 48 h; in short: as §2
NCI-H460 [32] = assay: Induction of apoptosis in human NCI-H460 cells assessed as late apoptotic cells at 5 uM after 24 hrs by propidium iodide/Annexin V-FITC staining based flow cytometry (reference value: 5.4%); format: functional
MGC-803 = assay: Cytotoxicity against human MGC803 cells after 48 hrs by MTT assay; format: functional, cell-based; details: MGC-803, 48 h; in short: as §2
NCI-H460 [33] = assay: Cell cycle arrest in human NCI-H460 cells assessed as accumulation at G2-phase at 5 uM after 24 to 48 hrs by propidium iodide staining based flow cytometry (reference value: 3.82%); format: functional
[34] = Resistant factor, ratio of IC50 for human HepG2/DOX cells to IC50 for human HepG2 cells; format: functional

Chain of Transcription factor p65 (Homo sapiens) (Q04206 whole entry): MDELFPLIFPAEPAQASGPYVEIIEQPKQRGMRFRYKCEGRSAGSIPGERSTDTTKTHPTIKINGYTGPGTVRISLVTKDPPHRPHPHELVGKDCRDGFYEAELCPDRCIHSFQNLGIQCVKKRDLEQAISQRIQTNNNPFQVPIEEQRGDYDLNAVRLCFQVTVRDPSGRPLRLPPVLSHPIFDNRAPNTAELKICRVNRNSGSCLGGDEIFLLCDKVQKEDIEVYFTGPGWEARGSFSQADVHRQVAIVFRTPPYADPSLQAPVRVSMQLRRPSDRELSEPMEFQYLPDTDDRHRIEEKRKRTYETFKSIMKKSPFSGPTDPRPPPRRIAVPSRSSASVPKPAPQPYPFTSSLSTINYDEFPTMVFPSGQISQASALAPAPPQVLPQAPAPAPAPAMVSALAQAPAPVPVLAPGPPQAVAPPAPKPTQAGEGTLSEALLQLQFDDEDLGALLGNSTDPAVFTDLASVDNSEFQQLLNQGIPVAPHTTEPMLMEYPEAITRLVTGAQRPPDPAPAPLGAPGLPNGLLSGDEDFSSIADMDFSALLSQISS

For `CC(=O)O[C@H]1CC[C@]2(C)[C@H]3CC=C4[C@@H]5[C@@H](C)[C@H](C)CC[C@]5(C(=O)NCCN(C)C)CC[C@@]4(C)[C@]3(C)CC[C@H]2C1(C)C`, the Activity (NCI-H460 [1]) was 41.95%, the Activity (NCI-H460 [2]) was 49.26% and the Activity (NCI-H460 [3]) was 14.9%. The Activity (NCI-H460 [4]) was 46.27%, the Activity (NCI-H460 [5]) was 47.1% and the inhibition (NCI-H460 [6]) was “Dose-dependent effect”. For the same compound, the IC50 (HepG2) was 8.14 µM, the Activity (NCI-H460 [7]) was 41.9% and the fold change (FC) [8] was 2.3. For the same compound, the Activity (NCI-H460 [9]) was 79.9%, the Activity (NCI-H460 [10]) was 5.16% and the Activity (NCI-H460 [11]) was 5.8%. The IC50 (A549) was 4.32 µM, the inhibition (NCI-H460 [12]) was “Dose-dependent effect” and the Activity (NCI-H460 [13]) was 4.23%. The Activity (NCI-H460 [14]) was 3.85%, the Activity (NCI-H460 [15]) was 53.82% and the Activity (NCI-H460 [16]) was “Dose-dependent effect”. The “Ratio IC50” value [17] was 1.68, the IC50 (L02) was over 50 µM and the IC50 [18] was 0.36 µM. The Activity (NCI-H460 [19]) was 40.8%, the Activity (NCI-H460 [20]) was 12.3% and the Activity (NCI-H460 [21]) was “Dose-dependent effect”. For the same compound, the inhibition (NCI-H460 [22]) was “Dose-dependent effect”, the inhibition [23] was “Dose-dependent effect” and the inhibition (NCI-H460 [24]) was “Active”. The IC50 [25] was 5.38 µM, the IC50 [26] was 5.2 µM and the “fold change (FC)” value (NCI-H460 [27]) was over 3. The Activity (NCI-H460 [28]) was “Dose-dependent effect”, the IC50 (NCI-H460 [29]) was 3.08 µM and the IC50 [30] was 10.8 µM. It also gave an Activity (NCI-H460 [31]) of under 5%, an IC50 (T-24) of 5.51 µM and an Activity (NCI-H460 [32]) of 3.9%. The IC50 (MGC-803) was 7.96 µM, the Activity (NCI-H460 [33]) was 4.46% and the “Ratio IC50” value [34] was 1.33.
